Test results: PMC4000071 (Journal of Toxicologic Pathology, 2014)
Where two headings read alike, the source gives them in different places.

Experiments:
[1] = molecular target: T1, adrenergic α1B receptor (Homo sapiens, UniProt P35368); experiment: secondary pharmacology screens, α1B; type: biochemical; settings: 10 µM
T1 sequence (P35368 1-520): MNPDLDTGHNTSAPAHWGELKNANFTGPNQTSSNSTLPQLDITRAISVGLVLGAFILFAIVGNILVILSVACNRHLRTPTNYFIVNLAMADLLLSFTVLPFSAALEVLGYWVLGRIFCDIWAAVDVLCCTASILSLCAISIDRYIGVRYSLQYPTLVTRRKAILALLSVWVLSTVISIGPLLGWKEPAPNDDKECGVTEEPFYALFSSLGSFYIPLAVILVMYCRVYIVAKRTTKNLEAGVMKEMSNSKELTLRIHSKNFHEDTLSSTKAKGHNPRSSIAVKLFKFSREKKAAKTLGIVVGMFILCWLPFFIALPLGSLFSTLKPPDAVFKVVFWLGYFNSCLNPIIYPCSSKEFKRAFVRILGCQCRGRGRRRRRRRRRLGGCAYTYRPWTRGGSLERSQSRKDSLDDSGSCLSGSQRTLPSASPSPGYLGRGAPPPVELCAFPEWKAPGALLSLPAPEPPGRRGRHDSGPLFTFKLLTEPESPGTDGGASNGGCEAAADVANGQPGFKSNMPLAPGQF

[2] = system: phospholipidosis (PLD); experiment: in vitro PLD screen; type: cell-based; settings: read-out: EC50 (phospholipogenic, in vitro); in vitro PLD screen; unpublished data
[3] = system: beagle dogs; experiment: 3-month toxicity study, in-life, clinical pathology and pathology; type: in vivo
How it was run: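 Beagles aged 9 months received 0, 7, 15 or 30 mg/kg/day by oral gavage for 3 months in 0.1 M lactic acid (pH 3.0). Groups were 3/sex/dose, with 3/sex added for 5-week recovery in control and high dose. Neurologic examination was done. Clinical pathology: pretest, Weeks 6, 13, end of recovery. Full tissue list including dorsal root ganglia. Eyes/optic nerve fixed in Davidson's, sciatic nerve in Bouin's, others in formalin. Sections ~5 µm, H&E.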

[4] = system: brain 5-HT1B receptors; settings: cited from earlier work
[5] = 3-month toxicity study, toxicokinetics; type: in vivo, beagle dogs; settings: 30 mg/kg/day
How it was run: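 Dogs received 7, 15 or 30 mg/kg/day by oral gavage for 3 months. Serial blood was drawn on Days 1, 23, 56 and 91, pre-dose and from 0.5 to 24 h post-dose. One decedent was sampled on Day 86 before euthanasia. Plasma drug was measured and tmax, Cmax, AUC and t1/2 were derived.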

[6] = system: rat; experiment: 14-day rat study; type: in vivo; settings: 14-day study, unpublished data
[7] = cited from earlier work
[8] = system: mitochondrial oxidative phosphorylation; experiment: mitochondrial oxidative phosphorylation inhibition; type: biochemical; settings: unpublished data
[9] = rat systemic and brain exposure; type: in vivo; settings: 25 mg/kg/day (NOEL for neuropathology), unpublished results
[10] = system: brain 5-HT1B receptors; settings: non-human primates; cited from earlier work
[11] = man, 5 mg projected efficacious dose; cited from earlier work
[12] = Female 15 mg/kg/day (N=3), 3 months
[13] = Female 15 mg/kg/day (N=3), 3 months, highest incidence shown
[14] = Female 30 mg/kg/day (N=2), after 5 weeks of recovery
[15] = Female 30 mg/kg/day (N=5), after 3 months of dosing
[16] = Male 7 mg/kg/day (N=3), 3 months, highest incidence shown
[17] = Male 15 mg/kg/day (N=3), 3 months
[18] = Male 15 mg/kg/day (N=3), 3 months, highest incidence shown
[19] = Male 30 mg/kg/day (N=3), 3 months
[20] = Male 30 mg/kg/day (N=3), 3 months, highest incidence shown
[21] = Male 30 mg/kg/day (N=3), after 5 weeks of recovery
[22] = Male 30 mg/kg/day (N=6), after 3 months of dosing
[23] = dog, 30 mg/kg/day 3 months then 5-week recovery
[24] = dog, 30 mg/kg/day males, Week 3 until end of dosing
[25] = dog, 30 mg/kg/day, after 3 months

For COc1cc2c(c(N3CCN(C)CC3)c1)O[C@@H](C(=O)Nc1ccc(N3CCOCC3)cc1)CC2 [AZD3783, (2R)-6-methoxy-8-(4-methylpiperazin-1-yl)-N-(4-morpholin-4-ylphenyl) chromane-2-carboxamide], the “activity at adrenergic α1B receptor” value [1] was “antagonist”, the EC50 [2] was 164 µM and the “D.R. ganglion: cerv., thoracic, lumbar: Vacuolation; ganglion cell (incidence)” value (from here on “D.R. ganglion … ganglion cell (incidence)”) ([3]; Female 7 mg/kg/day (N=3), 3 months, highest incidence shown) was 2. The “Ophthalmologic finding: Normal (number of dogs)” value (“Ophthalmologic finding: Normal” below) ([3]; Female 7 mg/kg/day (N=3), after 3 months of dosing) was 3, the “Brain: Degeneration/necrosis; neuronal (incidence)” value [3, 12] was 1 and the “Brain: Degeneration: nerve fiber (incidence)” value [3, 12] was 1. For the same compound, the “Brain: Gliosis (incidence)” value [3, 12] was 1, the “Brain: Vacuolation: neuronal (incidence)” value [3, 12] was 2 and the “D.R. ganglion: cerv., thoracic, lumbar: Inflammation (incidence)” value (“D.R. ganglion … Inflammation (incidence)” below) [3, 13] was 2. The “D.R. ganglion … ganglion cell (incidence)” value [3, 13] was 3, the “Ophthalmologic finding: Normal” value ([3]; Female 15 mg/kg/day (N=3), after 3 months of dosing) was 3 and the “Ophthalmologic finding: Chorioretinal scar (number of dogs)” value [3, 14] was 1. For the same compound, the “Ophthalmologic finding: Normal” value [3, 14] was 1, the “Ophthalmologic finding: Retinal detachment (number of dogs)” value [3, 14] was 1 and the “Ophthalmologic finding: Normal” value [3, 15] was 2. For the same compound, the “Ophthalmologic finding: Retinal detachment (number of dogs)” value [3, 15] was 2, the “Ophthalmologic finding: Retinal hemorrhage (number of dogs)” value [3, 15] was 2 and the “Ophthalmologic finding: Vitreal hemorrhage (number of dogs)” value [3, 15] was 1. The “D.R. ganglion … Inflammation (incidence)” value [3, 16] was 1, the “D.R. ganglion … ganglion cell (incidence)” value [3, 16] was 1 and the “Ophthalmologic finding: Normal” value ([3]; Male 7 mg/kg/day (N=3), after 3 months of dosing) was 3. The “Brain: Degeneration: nerve fiber (incidence)” value [3, 17] was 1, the “Brain: Vacuolation: neuronal (incidence)” value [3, 17] was 3 and the “Eye/Optic nerve: Degeneration, optic nerve fiber (incidence)” value [3, 17] was 1. The “Eye/Optic nerve: Inflammation: retina (incidence)” value [3, 17] was 1, the “D.R. ganglion: cerv., thoracic, lumbar: Degeneration: nerve fiber (incidence)” value [3, 18] was 2 and the “D.R. ganglion … Inflammation (incidence)” value [3, 18] was 2. For the same compound, the “D.R. ganglion … ganglion cell (incidence)” value [3, 18] was 3, the “Ophthalmologic finding: Normal” value ([3]; Male 15 mg/kg/day (N=3), after 3 months of dosing) was 3 and the “Brain: Degeneration/necrosis; neuronal (incidence)” value [3, 19] was 3. For the same compound, the “Brain: Degeneration: nerve fiber (incidence)” value [3, 19] was 3, the “Brain: Gliosis (incidence)” value [3, 19] was 3 and the “Brain: Inflammation: perivascular (incidence)” value [3, 19] was 3. The “Brain: Vacuolation: neuronal (incidence)” value [3, 19] was 3, the “Eye/Optic nerve: Degeneration, optic nerve fiber (incidence)” value [3, 19] was 1 and the “Eye/Optic nerve: Inclusion: retina (incidence)” value [3, 19] was 3. The “Eye/Optic nerve: Inflammation: retina (incidence)” value [3, 19] was 1, the “Sciatic nerve: Degeneration: nerve fiber (incidence)” value [3, 19] was 1 and the “D.R. ganglion: cerv., thoracic, lumbar: Degeneration: nerve fiber (incidence)” value [3, 20] was 3. The “D.R. ganglion … Inflammation (incidence)” value [3, 20] was 2, the “D.R. ganglion … ganglion cell (incidence)” value [3, 20] was 3 and the “Spinal cord, cerv., thoracic, lumbar: Degeneration: nerve fiber (incidence)” value [3, 20] was 2. For the same compound, the “Ophthalmologic finding: Chorioretinal scar (number of dogs)” value [3, 21] was 2, the “Ophthalmologic finding: Tepatum hyperreflectivity (number of dogs)” value [3, 21] was 1 and the “Ophthalmologic finding: Normal” value [3, 22] was 2. The “Ophthalmologic finding: Retinal detachment (number of dogs)” value [3, 22] was 2, the “Ophthalmologic finding: Retinal hemorrhage (number of dogs)” value [3, 22] was 3 and the “Ophthalmologic finding: Vitreal hemorrhage (number of dogs)” value [3, 22] was 1. The “GLDH increase vs pretest” value ([3]; decedent female, 30 mg/kg/day) was 2 fold, the “WBC increase vs pretest” value ([3]; decedent female, 30 mg/kg/day) was under 2 fold and the “neutrophils increase vs pretest” value ([3]; decedent female, 30 mg/kg/day) was 2 fold. For the same compound, the “bile increase vs pretest” value ([3]; decedent female, 30 mg/kg/day, Day 84) was 5 fold, the “brain findings after recovery” value [3, 23] was “extensive neuronal loss accompanied by marked astrogliosis” and the “reversibility of pathological lesions (except thymus and bone marrow)” value [3, 23] was “still present after the 5-week recovery period”. The “ALT group mean elevation vs. pretest” value [3, 24] was “ca. 2 fold”, the “GLDH group mean elevation vs. pretest” value [3, 24] was “ca. 4 fold” and the platelet counts increase [3, 25] was 24–30%. For the same compound, the “reticulocytes (% and total count) decrease” value [3, 25] was 42–50%, the NOEL ([3]; dog, 3-month study) was “not established” and the “severity of lesions in the brain” value ([3]; dog, 3-month, 15 and 30 mg/kg/day) was “dose-related and ranged from slight to moderate”. For the same compound, the ophthalmologic observations ([3]; dog, 3-month, Week 6 examination) was “No treatment-related ophthalmologic observations”, the gallbladder microscopic findings ([3]; dog, 3-month, all treated groups) was “pigment deposit (lamina propria) was noted in all animals in the treated groups” and the “binding to brain 5-HT1B receptors (PET)” value ([4]; human subjects) was “bind dose-dependently”. For the same compound, the “receptor occupancy in brain region” value ([4]; man, 5 mg dose) was 50%, the plasma concentration ([5]; decedent female, prior to euthanasia on Day 86) was 17 µM and the “exposure relative to predicted therapeutic exposure” value ([5]; dog, 3-month study) was 350 fold. The PLD in tissues [6] was “dose-dependent PLD in a limited number of tissues”, the “blood brain barrier crossing” value [7] was “readily crosses the blood brain barrier” and the “inhibition of mitochondrial oxidative phosphorylation” value [8] was “not a direct inhibitor”. The AUC [9] was 84 µM·h, the “binding to brain 5-HT1B receptors (PET)” value [10] was “bind dose-dependently” and the “estimated AUC” value [11] was 0.383 µM·h.
